# Experimental data from ChEMBL document CHEMBL2086252, “Syntheses and evaluation of anticonvulsant activity of novel branched alkyl carbamates” (J Med Chem, 2012).
# The source made the active and inactive calls. No cut-off for these calls is given here.
# Legend:
# Mus musculus [1] = experiment: Protective index, ratio of TD50 for ip dosed albino CF1 mouse by rotarod test to ED50 for ip dosed albino CF1 mouse by 6 Hz psychomotor seizure test; format: functional
# Procedure, shortened: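 Protective index calculated as TD50/ED50, with TD50 and ED50 taken from the same species and dosing route.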
# Mus musculus [2] = experiment: Anticonvulsant activity in albino CF1 mouse assessed as protection against subcutaneous metrazol-induced seizures at 30 mg/kg, ip after 0.5 hrs; format: functional, organism-based; set-up: dose 30 mg/kg
# Procedure, shortened: (§1)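 Mice dosed ip at 30, 100 or 300 mg/kg, then tested 0.5 h and 4 h after administration in the MES or scMet test. Protection was recorded as animals protected over animals tested. Neurotoxicity was recorded as motor impairment or sedation, as animals affected over animals tested.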
# Mus musculus [3] = experiment: Anticonvulsant activity in albino CF1 mouse assessed as protection against subcutaneous metrazol-induced seizures at 100 mg/kg, ip after 0.5 hrs; format: functional, organism-based; set-up: dose 100 mg/kg; procedure, shortened: as §1
# Mus musculus [4] = experiment: Anticonvulsant activity in albino CF1 mouse assessed as protection against subcutaneous metrazol-induced seizures at 30 mg/kg, ip after 4 hrs; format: functional, organism-based; set-up: dose 30 mg/kg; procedure, shortened: as §1
# Mus musculus [5] = experiment: Anticonvulsant activity in albino CF1 mouse assessed as protection against subcutaneous metrazol-induced seizures at 100 mg/kg, ip after 4 hrs; format: functional, organism-based; set-up: dose 100 mg/kg; procedure, shortened: as §1
# Mus musculus [6] = experiment: Anticonvulsant activity in albino CF1 mouse assessed as protection against subcutaneous metrazol-induced seizures at 300 mg/kg, ip after 4 hrs; format: functional, organism-based; set-up: dose 300 mg/kg; procedure, shortened: as §1
# Mus musculus [7] = experiment: Anticonvulsant activity in albino CF1 mouse assessed as protection against maximal electroshock-induced seizures at 30 mg/kg, ip after 0.5 hrs; format: functional, organism-based; set-up: dose 30 mg/kg; procedure, shortened: as §1
# Mus musculus [8] = experiment: Anticonvulsant activity in albino CF1 mouse assessed as protection against maximal electroshock-induced seizures at 100 mg/kg, ip after 0.5 hrs; format: functional, organism-based; set-up: dose 100 mg/kg; procedure, shortened: as §1
# Mus musculus [9] = experiment: Anticonvulsant activity in albino CF1 mouse assessed as protection against maximal electroshock-induced seizures at 30 mg/kg, ip after 4 hrs; format: functional, organism-based; set-up: dose 30 mg/kg; procedure, shortened: as §1
# Mus musculus [10] = experiment: Anticonvulsant activity in albino CF1 mouse assessed as protection against maximal electroshock-induced seizures at 100 mg/kg, ip after 4 hrs; format: functional, organism-based; set-up: dose 100 mg/kg; procedure, shortened: as §1
# Mus musculus [11] = experiment: Anticonvulsant activity in albino CF1 mouse assessed as protection against maximal electroshock-induced seizures at 300 mg/kg, ip after 4 hrs; format: functional, organism-based; set-up: dose 300 mg/kg; procedure, shortened: as §1
# Mus musculus [12] = experiment: Neurotoxicity in albino CF1 mouse assessed as minimal motor impairment at 30 mg/kg, ip after 0.5 hrs by rotarod test; format: toxicity, organism-based; set-up: dose 30 mg/kg, route intraperitoneal; settings: in vivo; procedure, shortened: as §1
# Mus musculus [13] = experiment: Neurotoxicity in albino CF1 mouse assessed as minimal motor impairment at 100 mg/kg, ip after 0.5 hrs by rotarod test; format: toxicity, organism-based; set-up: dose 100 mg/kg, route intraperitoneal; settings: in vivo; procedure, shortened: as §1
# Mus musculus [14] = experiment: Neurotoxicity in albino CF1 mouse assessed as minimal motor impairment at 30 mg/kg, ip after 4 hrs by rotarod test; format: toxicity, organism-based; set-up: dose 30 mg/kg, route intraperitoneal; settings: in vivo; procedure, shortened: as §1
# Mus musculus [15] = experiment: Neurotoxicity in albino CF1 mouse assessed as minimal motor impairment at 100 mg/kg, ip after 4 hrs by rotarod test; format: toxicity, organism-based; set-up: dose 100 mg/kg, route intraperitoneal; settings: in vivo; procedure, shortened: as §1
# Mus musculus [16] = experiment: Neurotoxicity in albino CF1 mouse assessed as minimal motor impairment at 300 mg/kg, ip after 4 hrs by rotarod test; format: toxicity, organism-based; set-up: dose 300 mg/kg, route intraperitoneal; settings: in vivo; procedure, shortened: as §1
# Rattus norvegicus [17] = experiment: Anticonvulsant activity in Sprague-Dawley albino rat assessed as protection against maximal electroshock-induced seizures at 30 mg/kg, po after 15 mins; format: functional, organism-based; set-up: dose 30 mg/kg
# Procedure, shortened: (§2)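 Rats dosed orally. Anti-MES protection was scored as animals protected over animals tested at each time after dosing. Neurotoxicity was scored as motor impairment or sedation, as animals affected over animals tested.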
# Rattus norvegicus [18] = experiment: Anticonvulsant activity in Sprague-Dawley albino rat assessed as protection against maximal electroshock-induced seizures at 30 mg/kg, po after 30 mins; format: functional, organism-based; set-up: dose 30 mg/kg; procedure, shortened: as §2
# Rattus norvegicus [19] = experiment: Anticonvulsant activity in Sprague-Dawley albino rat assessed as protection against maximal electroshock-induced seizures at 30 mg/kg, po after 1 hr; format: functional, organism-based; set-up: dose 30 mg/kg; procedure, shortened: as §2
# Rattus norvegicus [20] = experiment: Anticonvulsant activity in Sprague-Dawley albino rat assessed as protection against maximal electroshock-induced seizures at 30 mg/kg, po after 2 hrs; format: functional, organism-based; set-up: dose 30 mg/kg; procedure, shortened: as §2
# Rattus norvegicus [21] = experiment: Anticonvulsant activity in Sprague-Dawley albino rat assessed as protection against maximal electroshock-induced seizures at 30 mg/kg, po after 4 hrs; format: functional, organism-based; set-up: dose 30 mg/kg; procedure, shortened: as §2
# Rattus norvegicus [22] = experiment: Neurotoxicity in Sprague-Dawley albino rat assessed as minimal motor impairment at 30 mg/kg, po by rotarod test; format: toxicity, organism-based; set-up: dose 30 mg/kg, route oral; settings: in vivo; procedure, shortened: as §2
# Mus musculus [23] = experiment: Anticonvulsant activity in ip dosed albino CF-1 mouse assessed as protection against 6 Hz psychomotor seizure; format: functional; settings: albino CF-1, ip
# Procedure, shortened: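 Quantitative testing: rats dosed orally or ip in MES and scMet tests, and mice dosed ip, including the 6 Hz (32 mA) psychomotor seizure test. ED50 and TD50 were reported in mg/kg with ranges in parentheses. Protective index was calculated as TD50/ED50.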
# Rattus norvegicus [24] = experiment: Anticonvulsant activity in Sprague-Dawley albino rat assessed as protection against pilocarpine-induced status epilepticus at 65 mg/kg, ip; format: functional, organism-based; set-up: dose 65 mg/kg
# Procedure, shortened: (§3)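 Pilocarpine status epilepticus model in rats. Number and severity of convulsive seizures were observed behaviourally.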
# Rattus norvegicus [25] = experiment: Neurotoxicity in pilocarpine-induced status epilepticus Sprague-Dawley albino rat model assessed as minimal motor impairment at 100 mg/kg, ip after 0.25 hr by rotarod test; format: toxicity, organism-based; set-up: dose 100 mg/kg, route intraperitoneal; settings: in vivo
# Rattus norvegicus [26] = experiment: Neurotoxicity in pilocarpine-induced status epilepticus Sprague-Dawley albino rat model assessed as minimal motor impairment at 300 mg/kg, ip after 0.25 hr by rotarod test; format: toxicity, organism-based; set-up: dose 300 mg/kg, route intraperitoneal; settings: in vivo
# Procedure, shortened: (§4)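 Rat pilocarpine status epilepticus model: test carbamate given at 0 or 30 min after the first observed Racine stage 3 motor seizure, which marks SE onset. Neurotoxicity was scored within the same model.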
# Rattus norvegicus [27] = experiment: Neurotoxicity in pilocarpine-induced status epilepticus Sprague-Dawley albino rat model assessed as minimal motor impairment at 30 mg/kg, ip after 0.25 hr by rotarod test; format: toxicity, organism-based; set-up: dose 30 mg/kg, route intraperitoneal; settings: in vivo; procedure, shortened: as §4
# Rattus norvegicus [28] = experiment: Neurotoxicity in pilocarpine-induced status epilepticus Sprague-Dawley albino rat model assessed as minimal motor impairment at 100 mg/kg, ip after 0.5 hrs by rotarod test; format: toxicity, organism-based; set-up: dose 100 mg/kg, route intraperitoneal; settings: in vivo
# Rattus norvegicus [29] = experiment: Neurotoxicity in pilocarpine-induced status epilepticus Sprague-Dawley albino rat model assessed as minimal motor impairment at 300 mg/kg, ip after 0.5 hrs by rotarod test; format: toxicity, organism-based; set-up: dose 300 mg/kg, route intraperitoneal; settings: in vivo; procedure, shortened: as §4
# Rattus norvegicus [30] = experiment: Neurotoxicity in pilocarpine-induced status epilepticus Sprague-Dawley albino rat model assessed as minimal motor impairment at 30 mg/kg, ip after 0.5 hrs by rotarod test; format: toxicity, organism-based; set-up: dose 30 mg/kg, route intraperitoneal; settings: in vivo; procedure, shortened: as §4
# Rattus norvegicus [31] = experiment: Neurotoxicity in pilocarpine-induced status epilepticus Sprague-Dawley albino rat model assessed as minimal motor impairment at 100 mg/kg, ip after 1 hr by rotarod test; format: toxicity, organism-based; set-up: dose 100 mg/kg, route intraperitoneal; settings: in vivo
# Rattus norvegicus [32] = experiment: Neurotoxicity in pilocarpine-induced status epilepticus Sprague-Dawley albino rat model assessed as minimal motor impairment at 30 mg/kg, ip after 1 hr by rotarod test; format: toxicity, organism-based; set-up: dose 30 mg/kg, route intraperitoneal; settings: in vivo; procedure, shortened: as §4
# Rattus norvegicus [33] = experiment: Neurotoxicity in pilocarpine-induced status epilepticus Sprague-Dawley albino rat model assessed as minimal motor impairment at 100 mg/kg, ip after 2 hrs by rotarod test; format: toxicity, organism-based; set-up: dose 100 mg/kg, route intraperitoneal; settings: in vivo
# Rattus norvegicus [34] = experiment: Neurotoxicity in pilocarpine-induced status epilepticus Sprague-Dawley albino rat model assessed as minimal motor impairment at 30 mg/kg, ip after 2 hrs by rotarod test; format: toxicity, organism-based; set-up: dose 30 mg/kg, route intraperitoneal; settings: in vivo; procedure, shortened: as §4
# Rattus norvegicus [35] = experiment: Neurotoxicity in pilocarpine-induced status epilepticus Sprague-Dawley albino rat model assessed as minimal motor impairment at 100 mg/kg, ip after 4 hrs by rotarod test; format: toxicity, organism-based; set-up: dose 100 mg/kg, route intraperitoneal; settings: in vivo
# Rattus norvegicus [36] = experiment: Neurotoxicity in pilocarpine-induced status epilepticus Sprague-Dawley albino rat model assessed as minimal motor impairment at 30 mg/kg, ip after 4 hrs by rotarod test; format: toxicity, organism-based; set-up: dose 30 mg/kg, route intraperitoneal; settings: in vivo; procedure, shortened: as §4
# Rattus norvegicus [37] = experiment: Anticonvulsant activity in ip dosed Sprague-Dawley albino rat assessed as protection against pilocarpine-induced status epilepticus after 0.5 hrs; format: functional; procedure, shortened: as §3
# Rattus norvegicus [38] = experiment: Neurotoxicity in pilocarpine-induced status epilepticus Sprague-Dawley albino rat model assessed as minimal motor impairment at 50 mg/kg, ip after 0.5 hrs by rotarod test; format: toxicity, organism-based; set-up: dose 50 mg/kg, route intraperitoneal; settings: in vivo; procedure, shortened: as §4
# Rattus norvegicus [39] = experiment: Neurotoxicity in pilocarpine-induced status epilepticus Sprague-Dawley albino rat model assessed as minimal motor impairment at 160 mg/kg, ip after 0.5 hrs by rotarod test; format: toxicity, organism-based; set-up: dose 160 mg/kg, route intraperitoneal; settings: in vivo
smiles,measurement,setting,value
CC(C)C(COC(N)=O)C(C)C,Ratio TD50/ED50,Mus musculus [1],3.4
same,Activity,Mus musculus [2],inactive
same,Activity,Mus musculus [3],inactive
same,Activity,Mus musculus [4],inactive
same,Activity,Mus musculus [5],inactive
same,Activity,Mus musculus [6],inactive
same,Activity,Mus musculus [7],inactive
same,Activity,Mus musculus [8],inactive
same,Activity,Mus musculus [9],inactive
same,Activity,Mus musculus [10],inactive
same,Activity,Mus musculus [11],inactive
same,Activity,Mus musculus [12],Non-toxic
same,Activity,Mus musculus [13],Non-toxic
same,Activity,Mus musculus [14],Non-toxic
same,Activity,Mus musculus [15],Non-toxic
same,Activity,Mus musculus [16],Non-toxic
same,Activity,Rattus norvegicus [17],inactive
same,Activity,Rattus norvegicus [18],inactive
same,Activity,Rattus norvegicus [19],inactive
same,Activity,Rattus norvegicus [20],inactive
same,Activity,Rattus norvegicus [21],inactive
same,Activity,Rattus norvegicus [22],Non-toxic
same,ED50,Mus musculus [23],41 mg/kg
same,Activity,Rattus norvegicus [24],Active
same,Activity,Rattus norvegicus [25],Toxic
same,Activity,Rattus norvegicus [26],Toxic
same,Activity,Rattus norvegicus [27],Non-toxic
same,Activity,Rattus norvegicus [28],Toxic
same,Activity,Rattus norvegicus [29],Toxic
same,Activity,Rattus norvegicus [30],Non-toxic
same,Activity,Rattus norvegicus [31],Non-toxic
same,Activity,Rattus norvegicus [32],Non-toxic
same,Activity,Rattus norvegicus [33],Non-toxic
same,Activity,Rattus norvegicus [34],Non-toxic
same,Activity,Rattus norvegicus [35],Non-toxic
same,Activity,Rattus norvegicus [36],Non-toxic
same,ED50,Rattus norvegicus [37],94 mg/kg
same,ED97,Rattus norvegicus [37],184 mg/kg
same,Activity,Rattus norvegicus [38],Non-toxic
same,Activity,Rattus norvegicus [39],Toxic
